# Data: ChEMBL document CHEMBL1156561, “Discovery of piperidine carboxamide TRPV1 antagonists” (Bioorg Med Chem Lett, 2008)
# Calls of active or inactive are those of the source. The calls are words filed in the database; no cut-off is given here.
# What was measured:
# [1] = molecular target: T1, Transient receptor potential cation channel subfamily V member 1 (Homo sapiens, UniProt Q8NER1); assay: Antagonist activity at human TRPV1 receptor assessed as inhibition of capsaicin-induced calcium flux at 1 uM by FLIPR; type: functional
# [2] = molecular target: T1, Transient receptor potential cation channel subfamily V member 1; assay: Antagonist activity at human TRPV1 receptor assessed as inhibition of capsaicin-induced calcium flux by FLIPR; type: functional
# In short: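 Capsaicin-evoked Ca2+ flux in cells expressing TRPV1, read on a FLIPR with a Ca2+-sensitive fluorescent dye. Antagonism was taken as inhibition of the capsaicin response.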
# [3] = molecular target: T1, Transient receptor potential cation channel subfamily V member 1; assay: Displacement of [3H]RTX from human TRPV1 receptor expressed in HEK293 cell membrane; type: cell membranes
# [4] = Metabolic stability in human liver microsomes assessed as half life; type: ADME, Microsome
# [5] = Metabolic stability in rat liver microsomes assessed as half life; type: ADME, Microsome
# Caco-2 = assay: Ratio of permeability from basolateral to apical over apical to basolateral side of human Caco-2 cells
# Cytochrome P450 3A4 = Cytochrome P450 3A4 (Homo sapiens, UniProt P08684); assay: Inhibition of recombinant CYP3A4; type: ADME
# [6] = Apparent permeability from apical to basolateral side of human Caco-2 cells; type: ADME, cell-based
# Cytochrome P450 2D6 = Cytochrome P450 2D6 (Homo sapiens, UniProt P10635); assay: Inhibition of recombinant CYP2D6; type: ADME
# Sequence of Cytochrome P450 2D6 (P10635 whole entry): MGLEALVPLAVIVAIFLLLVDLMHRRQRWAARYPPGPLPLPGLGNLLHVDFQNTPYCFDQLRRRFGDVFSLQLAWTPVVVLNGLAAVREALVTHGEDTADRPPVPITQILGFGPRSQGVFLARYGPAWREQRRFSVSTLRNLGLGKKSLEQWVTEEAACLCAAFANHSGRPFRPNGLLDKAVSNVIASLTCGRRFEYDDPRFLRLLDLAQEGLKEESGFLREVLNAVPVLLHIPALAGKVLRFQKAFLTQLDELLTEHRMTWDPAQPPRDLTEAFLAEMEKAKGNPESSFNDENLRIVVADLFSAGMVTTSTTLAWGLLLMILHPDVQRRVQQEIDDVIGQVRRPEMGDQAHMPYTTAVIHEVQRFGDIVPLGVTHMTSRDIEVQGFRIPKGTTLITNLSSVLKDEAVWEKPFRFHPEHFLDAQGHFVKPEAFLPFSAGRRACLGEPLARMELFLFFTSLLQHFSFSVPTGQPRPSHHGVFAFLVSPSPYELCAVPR
# T1 sequence (Q8NER1 whole entry): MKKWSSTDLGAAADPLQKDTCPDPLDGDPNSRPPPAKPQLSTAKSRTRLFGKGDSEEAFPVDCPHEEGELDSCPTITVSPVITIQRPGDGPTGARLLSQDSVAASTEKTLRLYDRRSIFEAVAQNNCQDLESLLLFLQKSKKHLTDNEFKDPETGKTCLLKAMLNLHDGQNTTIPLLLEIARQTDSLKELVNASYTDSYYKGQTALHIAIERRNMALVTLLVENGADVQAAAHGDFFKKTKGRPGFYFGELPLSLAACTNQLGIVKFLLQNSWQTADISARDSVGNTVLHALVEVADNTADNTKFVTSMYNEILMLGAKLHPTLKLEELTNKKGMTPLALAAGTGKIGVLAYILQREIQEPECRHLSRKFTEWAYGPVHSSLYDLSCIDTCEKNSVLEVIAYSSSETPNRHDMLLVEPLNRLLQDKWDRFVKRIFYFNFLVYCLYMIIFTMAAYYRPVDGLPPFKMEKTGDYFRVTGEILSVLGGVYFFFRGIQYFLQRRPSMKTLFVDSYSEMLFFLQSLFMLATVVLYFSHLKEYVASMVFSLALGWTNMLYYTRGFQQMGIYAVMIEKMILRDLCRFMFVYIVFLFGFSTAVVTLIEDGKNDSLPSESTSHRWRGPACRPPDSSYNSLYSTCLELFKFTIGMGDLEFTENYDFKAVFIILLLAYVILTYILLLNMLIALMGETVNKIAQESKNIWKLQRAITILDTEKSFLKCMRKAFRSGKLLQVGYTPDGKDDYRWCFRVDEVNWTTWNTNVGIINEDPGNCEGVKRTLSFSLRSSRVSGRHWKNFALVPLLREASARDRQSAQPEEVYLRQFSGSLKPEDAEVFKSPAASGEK
# Sequence of Cytochrome P450 3A4 (P08684 whole entry): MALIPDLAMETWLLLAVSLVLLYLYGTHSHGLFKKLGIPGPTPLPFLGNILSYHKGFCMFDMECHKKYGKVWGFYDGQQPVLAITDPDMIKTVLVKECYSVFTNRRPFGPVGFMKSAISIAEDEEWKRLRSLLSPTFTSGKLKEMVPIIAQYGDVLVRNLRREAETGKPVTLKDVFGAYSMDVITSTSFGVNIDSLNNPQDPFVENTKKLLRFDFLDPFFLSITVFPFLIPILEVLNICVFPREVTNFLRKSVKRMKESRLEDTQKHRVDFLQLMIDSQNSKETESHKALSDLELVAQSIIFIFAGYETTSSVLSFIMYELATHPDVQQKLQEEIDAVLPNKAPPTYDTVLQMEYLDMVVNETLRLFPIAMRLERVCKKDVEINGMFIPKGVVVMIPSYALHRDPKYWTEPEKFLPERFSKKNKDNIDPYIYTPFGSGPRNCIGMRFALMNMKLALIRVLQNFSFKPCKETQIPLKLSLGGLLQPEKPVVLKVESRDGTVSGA
Ki [3] [nM],half-life [4] [min],half-life [5] [min],Structure (SMILES),further results
–,–,–,O=C(O)CC1Oc2ccc(NC(=O)C3CCN(c4cc(F)c(F)c(F)c4)CC3)cc2NC1=O (stereo not drawn),inhibition [1]: 5%
–,–,–,O=C(Nc1ccc2c(c1)NC(=O)C(C(=O)O)O2)C1CCN(c2cc(F)c(F)c(F)c2)CC1 (stereo not drawn),Activity [2]: inactive
28,> 60,6.5,Cc1cccc(N2CCC(C(=O)Nc3ccc4c(c3)NC(=O)CO4)CC2)c1C,–
–,81.7,19.4,O=C1COc2ccc(NC(=O)C3CCN(c4cc(F)cc(F)c4)CC3)cc2N1,–
97,27.7,4.4,O=C1COc2ccc(NC(=O)C3CCN(c4cccc(Cl)c4)CC3)cc2N1,–
142,–,–,CC(C)(C)c1ccc(N2CCC(C(=O)Nc3ccc4c(c3)NC(=O)CO4)CC2)cc1,–
–,–,–,CCOC(=O)C1Oc2ccc(NC(=O)C3CCN(c4cc(F)c(F)c(F)c4)CC3)cc2NC1=O (stereo not drawn),Activity [2]: inactive
–,44.3,15.5,O=C1COc2ccc(NC(=O)C3CCN(c4ccc(F)c(F)c4)CC3)cc2N1,–
–,–,–,O=C1COc2cc(NC(=O)C3CCN(c4cc(F)c(F)c(F)c4)CC3)ccc2N1,inhibition [1]: 55%
68,–,–,O=C1COc2ccc(NC(=O)C3CCN(c4ccccc4C(F)(F)F)CC3)cc2N1,–
100,–,–,Cc1c(Cl)cccc1N1CCC(C(=O)Nc2ccc3c(c2)NC(=O)CO3)CC1,–
81,15.6,7.2,O=C1COc2ccc(NC(=O)C3CCN(c4cccc(F)c4Br)CC3)cc2N1,–
–,–,–,CN1C(=O)COc2ccc(NC(=O)C3CCN(c4cc(F)c(F)c(F)c4)CC3)cc21,Activity [2]: inactive
–,–,–,COC(=O)CC1Oc2ccc(NC(=O)C3CCN(c4cc(F)c(F)c(F)c4)CC3)cc2NC1=O (stereo not drawn),IC50 [2]: 890 nM
–,–,–,CC(=O)N1CCc2cc(NC(=O)C3CCN(c4cccc(C(F)(F)F)c4)CC3)ccc21,IC50 [2]: > 9000 nM
–,–,–,CC1(C(=O)O)Oc2ccc(NC(=O)C3CCN(c4cc(F)c(F)c(F)c4)CC3)cc2NC1=O (stereo not drawn),Activity [2]: inactive
–,–,–,O=C1COc2c(cccc2NC(=O)C2CCN(c3cc(F)c(F)c(F)c3)CC2)N1,Activity [2]: inactive
–,–,–,O=C1COc2cccc(NC(=O)C3CCN(c4cc(F)c(F)c(F)c4)CC3)c2N1,inhibition [1]: 9%
–,–,–,O=C(Nc1ccc2cc[nH]c2c1)C1CCN(c2cccc(C(F)(F)F)c2)CC1,IC50 [2]: > 9000 nM
–,17.3,2.8,O=C1COc2ccc(NC(=O)C3CCN(c4cccc(C(F)(F)F)c4)CC3)cc2N1,IC50 [2]: 180 nM
–,55,79,O=C(Nc1ccc2c(c1)NC(=O)C(CCO)O2)C1CCN(c2cc(F)c(F)c(F)c2)CC1 (stereo not drawn),Ratio (Caco-2): 10.6; IC50 (Cytochrome P450 3A4): 3700 nM; IC50 [2]: 5 nM; Papp A→B [6]: 1.5 ×10⁻⁶ cm/s; IC50 (Cytochrome P450 2D6): > 10000 nM
–,11.4,9,CC(C)c1ccccc1N1CCC(C(=O)Nc2ccc3c(c2)NC(=O)CO3)CC1,–
49,58.9,63.8,O=C1COc2ccc(NC(=O)C3CCN(c4cc(F)c(F)c(F)c4)CC3)cc2N1,IC50 [2]: 59 nM
